Assay [1] relates to Neutrophil. Kind of assay: Formation of PMA-induced superoxide in Sprague-Dawley rat neutrophil at 1 uM per 10^6 cells after 30 min. In kind it is functional. In short, it runs like this: (§1)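 Superoxide generation by rat (Sprague Dawley) neutrophils stimulated with PMA at 3 nM. Test range 1–30 µM. Readout is superoxide formed in nmol/10⁶ cells/30 min, with percent inhibition versus control. N = 3.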

The subject of assay [2] is Neutrophil. Kind of assay: Formation of PMA-induced superoxide in Sprague-Dawley rat neutrophil at 3 uM per 10^6 cells after 30 min. In kind it is functional. The method, boiled down: as §1
For assay [3], the system named is Neutrophil. Put plainly: Inhibition of PMA-induced superoxide formation in Sprague-Dawley rat neutrophil at 10 uM. In kind it is functional. The method, boiled down:
as §1

Assay [4] has as its system Neutrophil. Put plainly: Formation of fMLP-induced superoxide in Sprague-Dawley rat neutrophil at 5 uM per 10^6 cells after 30 min. In kind it is functional.
Assay [5] deals with Neutrophil. Kind of assay: Inhibition of fMLP-induced superoxide formation in Sprague-Dawley rat neutrophil at 5 uM. In kind it is functional.
Assay [6] has as its system Neutrophil. Kind of assay: Inhibition of PMA-induced superoxide formation in Sprague-Dawley rat neutrophil at 1 uM. In kind it is functional. In short, it runs like this:
as §1

In assay [7] the test system is Neutrophil. Kind of assay: Inhibition of PMA-induced superoxide formation in Sprague-Dawley rat neutrophil at 3 uM. In kind it is functional. The method, boiled down:
as §1

Assay [8] has as its system Neutrophil. Put plainly: Inhibition of PMA-induced superoxide formation in Sprague-Dawley rat neutrophil. In kind it is functional, cell-based. In short, it runs like this:
as §1

The subject of assay [9] is Neutrophil. Put plainly: Formation of fMLP-induced superoxide in Sprague-Dawley rat neutrophil at 3 uM per 10^6 cells after 30 min. In kind it is functional. In short, it runs like this: (§2)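 Rat (Sprague Dawley) neutrophils were stimulated with fMLP (0.3 µM) plus cytochalasin B (5 µg/mL). Superoxide formed was reported as nmol/10⁶ cells/30 min and percent inhibition versus control. IC50 was derived from the […] concentration series. N = 3.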

Assay [10] deals with Neutrophil. Kind of assay: Formation of fMLP-induced superoxide in Sprague-Dawley rat neutrophil at 10 uM per 10^6 cells after 30 min. In kind it is functional. The method, boiled down: as §2
The test system of assay [11] is Neutrophil. Kind of assay: Inhibition of fMLP-induced superoxide formation in Sprague-Dawley rat neutrophil at 3 uM. In kind it is functional. In short, it runs like this:
as §2

In assay [12] the test system is Neutrophil. Put plainly: Inhibition of fMLP-induced superoxide formation in Sprague-Dawley rat neutrophil at 10 uM. In kind it is functional. In short, it runs like this:
as §2

Assay [13] concerns Neutrophil. Kind of assay: Inhibition of fMLP-induced superoxide formation in Sprague-Dawley rat neutrophil. In kind it is functional, cell-based. In short, it runs like this: as §2
In assay [14] the test system is Neutrophil. Put plainly: Increase in cAMP level in Sprague-Dawley rat neutrophil. In kind it is functional, cell-based. The method, boiled down:
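Neutrophils were treated for 10 min with the indicated concentrations, with DMSO giving the basal level. Cellular cAMP was measured by enzyme immunoassay kit. Values are means SD of three experiments.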
(cAMP levels reflect the balance of adenylyl cyclase and phosphodiesterase activity.)

The test system of assay [15] is Neutrophil. Kind of assay: Formation of fMLP-induced superoxide in Sprague-Dawley rat neutrophil at 30 uM per 10^6 cells after 30 min. In kind it is functional. In short, it runs like this: as §2
Assay [16] has as its system Neutrophil. Put plainly: Inhibition of fMLP-induced superoxide formation in Sprague-Dawley rat neutrophil at 30 uM. In kind it is functional. In short, it runs like this:
as §2

Assay [17] concerns Neutrophil. Put plainly: Formation of fMLP-induced superoxide in Sprague-Dawley rat neutrophil at 1 uM per 10^6 cells after 30 min. In kind it is functional. In short, it runs like this:
as §2

Assay [18] relates to Neutrophil. Put plainly: Inhibition of fMLP-induced superoxide formation in Sprague-Dawley rat neutrophil at 1 uM. In kind it is functional. In short, it runs like this:
as §2

Assay [19] relates to Neutrophil. Kind of assay: Formation of PMA-induced superoxide in Sprague-Dawley rat neutrophil at 10 uM per 10^6 cells after 30 min. In kind it is functional. In short, it runs like this:
as §1

For assay [20], the system named is Neutrophil. Put plainly: Formation of PMA-induced superoxide in Sprague-Dawley rat neutrophil at 30 uM per 10^6 cells after 30 min. In kind it is functional. The method, boiled down:
as §1

Assay [21] concerns Neutrophil. Put plainly: Inhibition of PMA-induced superoxide formation in Sprague-Dawley rat neutrophil at 30 uM. In kind it is functional. The method, boiled down:
as §1

The structures appear in SMILES notation.

The source of these data is ChEMBL document CHEMBL1147710, “Synthesis of (2E)-3-{2-[(substituted benzyl)oxy]phenyl}acrylaldehydes as novel anti-inflammatory agents” (Bioorg Med Chem Lett, 2006).

As for `CN1CCN(CCCN2c3ccccc3Sc3ccc(C(F)(F)F)cc32)CC1` [TRIFLUOPERAZINE], the Activity in assay [1] amounted to 5.48 nmol; in assay [2], 3.4 nmol; in assay [4], 2.1 nmol; in [9] it was 2.8 nmol; in assay [10], 0.54 nmol. The inhibition at 10 µM in assay [3] amounted to 83.3%; in assay [12] it was 79.5%. In assay [5], the inhibition at 5 µM amounted to 24.2%. Moreover, the inhibition at 1 µM in [6] is 27.6%. The results for the inhibition at 3 µM in assay [7] and in assay [11] were 55.4% and 1.7%, respectively. Also, the IC50 amounted to 2.7 µM in assay [8] and 6.6 µM in [13].

Take `O=Cc1ccccc1OCc1ccccc1`: the Activity entry is “Dose-dependent effect” in [14], 1.01 nmol in [9], 0.86 nmol in assay [10] and 0.62 nmol in assay [15]. The inhibition at 3 µM in [11] is 36.1%. Further, the inhibition at 10 µM in assay [12] is 40.6%. The inhibition at 30 µM in assay [16] was 60.8%. The same compound yielded an IC50 in assay [13] of 15.6 µM.

Turning to `O=C/C=C/c1ccccc1OCc1ccc(Cl)c(Cl)c1`, the inhibition at 10 µM came to 1.9% in assay [3] and 79.8% in assay [12]. Further, the Activity turned out to be 2.56 nmol in assay [17]; 7.77 nmol in assay [19]; 11.4 nmol in assay [20]; 2.03 nmol in [9]; 0.6 nmol in [10]. In addition, in assay [18], the inhibition at 1 µM turned out to be 11.7%. The inhibition at 30 µM in [21] is -51.1%. In assay [11], the inhibition at 3 µM amounted to 29.4%. In assay [13], it took 4.3 µM to reach half-maximal inhibition (IC50).

The inhibition is the drop in the measured response relative to a control, in per cent. What is called IC50 is the concentration needed to halve the response being measured. Low readings indicate greater potency, high ones weaker potency.
